The source of these data is ChEMBL document CHEMBL4732078 (Eur J Med Chem, 2021).

Series [1] has as its system RAF proto-oncogene serine/threonine-protein kinase (Homo sapiens), P04049 [Y340D,Y341D]. Description: Inhibition of human recombinant c-Raf Y340D/Y341D mutant (306 to end residues) using inactive MEK1 as substrate at 10 uM incubated for 40 mins in presence of [gamma33P-ATP] by radiometric scintillation counting analysis.
Series [2] addresses Phosphatidylinositol 4,5-bisphosphate 3-kinase catalytic subunit alpha isoform (Homo sapiens, UniProt P42336). The experiment in a line: Inhibition of PI3Kalpha in human Rh30 cells assessed as reduction in rhIGF1-stimulated AKT phosphorylation at Ser473 treated for 1 hr followed by incubation with IGF1 for 10 mins by western blot analysis. The class given is cell-based. The conditions noted are these: dose 0.01-1 µM, time 70.0 min. Put shortly:
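U87MG or Rh30 cells held 24 h in serum-free medium, exposed to compound for 1 h, then stimulated with 50 ng/ml IGF-I for 10 min. Lysates blotted for Akt, pAkt T308 and pAkt S473.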
On the technique in general: Immunoblotting shows a protein as a band on a membrane.

The test system of another series is MDA-MB-231. Description: Antiproliferative activity against human MDA-MB-231 cells assessed as reduction in cell viability after 72 hrs by sulforhodamine B assay. Format: functional, cell-based. The note with it: MDA-MB-231, 72 h. The method in brief: (§1)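 SRB assay. Exponentially growing cells seeded at 3000–5000/well, compounds added serially diluted after 24 h, cultured 72 h. Cells fixed with 10% TCA, stained with SRB, dye dissolved in 10 mM Tris-HCl, absorbance read at 560 nm. Inhibition = (ODcontrol − ODtreated)/ODcontrol × 100%. IC50 is the mean of at least three independent tests.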

For a further series, the system named is HCC1954. Description: Antiproliferative activity against human HCC1954 cells assessed as reduction in cell viability after 72 hrs by sulforhodamine B assay. The conditions noted are these: HCC1954, 72 h. The class given is functional, cell-based. The method in brief:
as §1
In general terms: In SRB staining, fixed cells bind dye roughly in proportion to their protein.

For a further series, the system named is ZR-75-1. Description: Antiproliferative activity against human ZR-75-1 cells assessed as reduction in cell viability after 72 hrs by sulforhodamine B assay. Format: functional, cell-based. The conditions noted are these: ZR-75-1, 72 h. Put shortly: as §1
Series [3] is described as follows: Metabolic stability in human hepatocytes assessed as half life. Format: ADME, cell-based, Hepatocyte.
The nature of series [4]: Metabolic stability in Beagle dog hepatocytes assessed as half life. Format: ADME, cell-based, Canis lupus familiaris, Hepatocyte.
Series [5] in a line: Metabolic stability in Beagle dog hepatocytes assessed as intrinsic clearance. The conditions noted are these: read-out: CLH. Format: ADME, cell-based, Canis lupus familiaris, Hepatocyte.
The nature of series [6]: Oral bioavailability in rat at 10 mg/kg. Format: ADME, organism-based. The note with it: in vivo. The method in brief: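 Male rats were dosed orally at 10 mg/kg, with a parallel i.v. arm at 5 mg/kg. Plasma PK parameters were derived, including Cmax, Tmax, T1/2 and AUC0-∞, with oral bioavailability (F) reported against the i.v. arm.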
Series [7] concerns the target Phosphatidylinositol 4,5-bisphosphate 3-kinase catalytic subunit beta isoform (Homo sapiens) (UniProt P42338). The experiment in a line: Inhibition of PI3Kbeta (unknown origin) transfected in human Rh30 cells assessed as reduction in AKT phosphorylation at Thr308 residue at 10XIC50 by western blot analysis. The class given is cell-based. The method in brief:
(§2)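 Rh30 cells ectopically expressing membrane-anchored, N-terminally myristoylated, constitutively active p110α, β, γ or δ. Akt phosphorylation assessed by Western blot; lysates made in RIPA buffer, equal protein heated at 95 °C for 10 min in SDS loading buffer.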

Series [8] addresses Phosphatidylinositol 4,5-bisphosphate 3-kinase catalytic subunit gamma isoform (Homo sapiens) (UniProt P48736). The experiment in a line: Inhibition of PI3Kgamma (unknown origin) transfected in human Rh30 cells assessed as reduction in AKT phosphorylation at Ser473 residue at 10XIC50 by western blot analysis. The class given is cell-based. Put shortly:
as §2

For another series, the system named is Mus musculus. The experiment in a line: In vivo inhibition of PI3Kalpha in BALB/cA nude mouse xenografted with human SK-OV-3 cells assessed as reduction in AKT phosphorylation at Ser473 residue in tumor at 5 mg/kg, po measured after 4 to 8 hrs by Western blot analysis. Format: functional, organism-based. The note with it: time 4-8 hrs. The method in brief:
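Nude mice carrying SKOV-3 xenografts of 200 mm³ got a single oral 5 mg/kg dose. Tumors were collected at 0, 2, 4 or 8 h, homogenized, and pAkt S473 probed by Western blot.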
In general terms: A xenograft is tissue or cells of one species grown in another, often human tumour cells in immunodeficient mice.

Series [9] is described as follows: Toxicity in BALB/cA nude mouse xenografted with human SK-OV-3 cells assessed as blood glucose level at 5 to 20 mg/kg, po administered once a day for 18 days by glucose meter analysis. Format: organism-based. The note with it: in vivo, 432 h, dose 5-20 mg/kg/day, time 18 day. The method in brief: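 Female BALB/cA nude mice, 4–5 weeks old, carried s.c. SKOV-3 xenograft fragments. They were dosed orally once daily for 18 days with vehicle or compound, then fasted 6 h and given glucose orally at 2 g/kg. Blood was sampled at set times up to 2 h, and glucose was measured with a blood glucose meter.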

The species named for another series is Homo sapiens. Description: Selectivity index, ratio of IC50 for human PI3K p110beta/p85alpha to IC50 for human PI3Kalpha by HTRF assay. Put shortly:
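The PI3K isoforms were assayed with an HTRF kit. Each enzyme was incubated in assay buffer containing 10 μM PIP2, and the reaction was started with ATP and run 30 min at room temperature. Stop solution and detection mix were then added and light emission was read. IC50 values were averages of at least 3 separate determinations, and each index is the ratio of IC50 values.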

Series [10] is described as follows: Inhibition of human PI3K p110alpha E545K mutant/p85alpha using PIP2 as substrate incubated for 30 mins in presence of ATP by HTRF assay.

Molecules are shown by their SMILES. The source made the active and inactive calls.

Chain of Phosphatidylinositol 4,5-bisphosphate 3-kinase catalytic subunit alpha isoform (P42336 whole entry, canonical isoform): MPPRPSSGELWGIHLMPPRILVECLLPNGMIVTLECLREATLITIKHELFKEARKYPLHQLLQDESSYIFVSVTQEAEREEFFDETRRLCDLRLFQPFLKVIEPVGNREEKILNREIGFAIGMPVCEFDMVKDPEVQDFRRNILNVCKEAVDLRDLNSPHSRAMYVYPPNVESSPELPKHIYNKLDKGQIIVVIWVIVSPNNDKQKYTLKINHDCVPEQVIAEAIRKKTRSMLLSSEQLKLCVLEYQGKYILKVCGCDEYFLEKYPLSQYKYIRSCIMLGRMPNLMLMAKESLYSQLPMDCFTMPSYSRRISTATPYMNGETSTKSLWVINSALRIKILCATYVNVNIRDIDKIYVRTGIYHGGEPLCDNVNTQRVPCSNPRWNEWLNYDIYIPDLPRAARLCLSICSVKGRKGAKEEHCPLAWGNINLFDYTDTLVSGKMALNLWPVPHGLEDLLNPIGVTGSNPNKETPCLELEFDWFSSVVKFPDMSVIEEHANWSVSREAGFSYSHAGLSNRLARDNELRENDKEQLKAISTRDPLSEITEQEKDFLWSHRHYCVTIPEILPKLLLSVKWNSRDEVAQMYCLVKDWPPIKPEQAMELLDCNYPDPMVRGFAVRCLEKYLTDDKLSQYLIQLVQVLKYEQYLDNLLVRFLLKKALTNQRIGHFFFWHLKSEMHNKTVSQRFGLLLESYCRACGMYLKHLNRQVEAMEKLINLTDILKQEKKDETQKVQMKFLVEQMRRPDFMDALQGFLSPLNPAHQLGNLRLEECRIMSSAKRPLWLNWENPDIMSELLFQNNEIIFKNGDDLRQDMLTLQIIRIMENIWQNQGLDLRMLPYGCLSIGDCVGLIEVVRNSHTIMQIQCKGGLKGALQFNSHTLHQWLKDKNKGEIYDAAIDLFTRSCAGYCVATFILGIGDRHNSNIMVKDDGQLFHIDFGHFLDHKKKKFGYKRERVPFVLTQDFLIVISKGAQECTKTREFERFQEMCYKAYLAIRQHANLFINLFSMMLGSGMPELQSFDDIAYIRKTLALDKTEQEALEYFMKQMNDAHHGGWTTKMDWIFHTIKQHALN
Chain of RAF proto-oncogene serine/threonine-protein kinase (Homo sapiens), P04049 [Y340D,Y341D] (P04049 whole entry Y340D/Y341D, canonical isoform): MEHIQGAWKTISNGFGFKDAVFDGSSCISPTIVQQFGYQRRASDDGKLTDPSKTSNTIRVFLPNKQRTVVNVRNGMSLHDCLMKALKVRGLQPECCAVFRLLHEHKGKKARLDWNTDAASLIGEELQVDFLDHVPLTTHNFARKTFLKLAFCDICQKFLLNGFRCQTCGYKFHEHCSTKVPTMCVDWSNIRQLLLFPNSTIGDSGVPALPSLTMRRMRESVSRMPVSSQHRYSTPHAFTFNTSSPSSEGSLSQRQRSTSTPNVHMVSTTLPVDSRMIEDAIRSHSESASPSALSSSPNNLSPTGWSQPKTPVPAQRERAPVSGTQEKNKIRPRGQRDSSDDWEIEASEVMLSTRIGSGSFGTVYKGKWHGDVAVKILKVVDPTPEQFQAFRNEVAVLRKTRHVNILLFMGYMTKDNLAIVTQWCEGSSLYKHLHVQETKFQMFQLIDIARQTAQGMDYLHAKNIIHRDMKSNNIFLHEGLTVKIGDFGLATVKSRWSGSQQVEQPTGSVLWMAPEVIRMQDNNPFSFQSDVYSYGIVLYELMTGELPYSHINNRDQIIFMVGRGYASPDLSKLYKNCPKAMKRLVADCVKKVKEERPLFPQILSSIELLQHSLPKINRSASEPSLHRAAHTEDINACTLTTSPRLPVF
Chain of Phosphatidylinositol 4,5-bisphosphate 3-kinase catalytic subunit beta isoform (Homo sapiens) (P42338 whole entry, looked up, canonical isoform): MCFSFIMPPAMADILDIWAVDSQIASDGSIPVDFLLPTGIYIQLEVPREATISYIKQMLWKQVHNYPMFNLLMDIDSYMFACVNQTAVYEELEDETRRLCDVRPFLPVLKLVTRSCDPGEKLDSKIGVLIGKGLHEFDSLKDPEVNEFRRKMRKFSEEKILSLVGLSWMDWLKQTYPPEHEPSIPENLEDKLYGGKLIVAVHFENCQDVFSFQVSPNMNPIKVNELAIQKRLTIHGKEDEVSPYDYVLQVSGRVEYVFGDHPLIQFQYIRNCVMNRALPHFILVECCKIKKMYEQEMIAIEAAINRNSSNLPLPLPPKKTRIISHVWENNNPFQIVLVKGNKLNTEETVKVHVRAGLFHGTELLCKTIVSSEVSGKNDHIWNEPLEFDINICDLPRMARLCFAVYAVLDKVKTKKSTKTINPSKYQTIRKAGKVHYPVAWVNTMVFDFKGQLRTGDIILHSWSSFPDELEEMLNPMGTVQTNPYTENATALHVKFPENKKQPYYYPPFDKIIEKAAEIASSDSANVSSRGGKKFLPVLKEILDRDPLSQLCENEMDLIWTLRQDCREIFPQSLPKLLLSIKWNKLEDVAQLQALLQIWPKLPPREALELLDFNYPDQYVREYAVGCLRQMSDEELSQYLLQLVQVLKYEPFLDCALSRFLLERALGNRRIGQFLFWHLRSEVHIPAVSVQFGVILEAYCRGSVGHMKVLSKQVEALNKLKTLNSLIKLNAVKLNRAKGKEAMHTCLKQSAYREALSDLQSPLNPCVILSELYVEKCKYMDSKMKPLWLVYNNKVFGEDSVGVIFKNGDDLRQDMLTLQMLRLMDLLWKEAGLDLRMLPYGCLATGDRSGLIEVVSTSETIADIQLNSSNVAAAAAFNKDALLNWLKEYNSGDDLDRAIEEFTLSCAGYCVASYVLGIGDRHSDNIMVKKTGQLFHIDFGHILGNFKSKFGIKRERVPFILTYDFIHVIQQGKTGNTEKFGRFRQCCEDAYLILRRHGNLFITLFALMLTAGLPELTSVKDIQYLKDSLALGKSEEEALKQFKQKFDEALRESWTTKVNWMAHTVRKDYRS
Chain of Phosphatidylinositol 4,5-bisphosphate 3-kinase catalytic subunit gamma isoform (Homo sapiens) (P48736 whole entry, looked up, canonical isoform): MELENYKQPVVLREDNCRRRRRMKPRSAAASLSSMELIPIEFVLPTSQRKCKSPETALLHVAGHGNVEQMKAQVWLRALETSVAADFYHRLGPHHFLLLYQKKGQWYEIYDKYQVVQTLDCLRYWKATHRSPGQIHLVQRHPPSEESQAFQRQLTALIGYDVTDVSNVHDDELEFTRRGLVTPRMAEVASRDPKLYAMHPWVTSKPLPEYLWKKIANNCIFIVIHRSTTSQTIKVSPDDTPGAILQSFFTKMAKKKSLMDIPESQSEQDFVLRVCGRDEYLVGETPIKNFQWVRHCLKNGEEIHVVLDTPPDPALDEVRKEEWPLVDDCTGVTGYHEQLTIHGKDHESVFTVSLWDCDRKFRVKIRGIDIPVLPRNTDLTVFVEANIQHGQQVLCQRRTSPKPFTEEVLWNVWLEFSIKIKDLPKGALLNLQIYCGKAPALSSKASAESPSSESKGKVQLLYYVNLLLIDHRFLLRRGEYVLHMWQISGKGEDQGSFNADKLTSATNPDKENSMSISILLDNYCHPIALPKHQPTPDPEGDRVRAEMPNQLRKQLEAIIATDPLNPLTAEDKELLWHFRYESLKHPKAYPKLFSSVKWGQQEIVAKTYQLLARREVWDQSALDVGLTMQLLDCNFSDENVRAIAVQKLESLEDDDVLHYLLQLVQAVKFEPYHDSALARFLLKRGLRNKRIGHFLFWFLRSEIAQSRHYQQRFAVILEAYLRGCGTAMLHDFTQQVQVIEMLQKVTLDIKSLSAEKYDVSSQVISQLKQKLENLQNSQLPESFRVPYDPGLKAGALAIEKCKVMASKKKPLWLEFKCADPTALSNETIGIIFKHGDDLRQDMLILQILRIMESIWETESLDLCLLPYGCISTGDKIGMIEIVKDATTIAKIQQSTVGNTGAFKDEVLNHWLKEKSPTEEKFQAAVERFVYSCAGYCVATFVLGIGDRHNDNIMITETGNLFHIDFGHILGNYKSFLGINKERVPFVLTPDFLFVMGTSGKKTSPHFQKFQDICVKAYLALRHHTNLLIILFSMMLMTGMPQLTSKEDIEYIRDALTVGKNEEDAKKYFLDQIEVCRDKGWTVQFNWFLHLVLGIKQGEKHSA

For orientation: inhibition means the drop in the measured response relative to a control, in per cent. For orientation: IC50 means the concentration that inhibits the measured activity by half. A word on the half-life: it is the time needed for the level to fall by half in the phase considered. What is called bioavailability is the share of a dose that reaches the circulation, judged against a reference dose that is usually intravenous. Read a high bioavailability as much systemic uptake. Take `COC(=O)Nc1cc(C(F)(F)F)c(-c2nc(N3CCOCC3)c3cc(CN4CCN(S(C)(=O)=O)CC4)cn3n2)cn1` [RISOVALISIB]: the inhibition was over 50% in series [1] and “Dose-dependent effect” in [2]. The IC50 in the series on MDA-MB-231 was under 1000 nM; in the series on HCC1954 it was under 1000 nM; with ZR-75-1, under 1000 nM; in series [10] it was 17.1 nM. For the same compound, the half-life worked out at 6.79 h in series [3] and 1.46 h in [4]. Moreover, the CLint scaled in [5] came to 39.5 mL/min/kg. In addition, the bioavailability in series [6] came out at 36.9%. Also, the inhibition result in series [7] and in series [8] was “Active” each time. In addition, the inhibition result with Mus musculus was “inactive”. Further, in series [9], the Activity entry was “Non-Toxic”. For the same compound, the Ratio IC50 in the series filed under Homo sapiens was determined as 101.
